Laboratory results from ChEMBL document CHEMBL1833917, “Antimalarial activity of physalins B, D, F, and G” (J Nat Prod, 2011).
The source made the active and inactive calls. No cut-off for these calls is given here.

Columns and labels:
Plasmodium falciparum = assay: Antimalarial activity against chloroquine-resistant and mefloquine-sensitive Plasmodium falciparum W2 infected in human O-positive erythrocytes assessed as inhibition of parasite growth by [3H]hypoxanthine incorporation assay; type: functional, organism-based
How it was run: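 Compounds were tested at several concentrations, diluted in 4% DMSO/RPMI without hypoxanthine, with mefloquine as control. Growth was measured by 3H-hypoxanthine uptake versus untreated wells. Triplicate, means ± SD of three independent experiments.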

[1] = Cytotoxicity against BALB/c mouse splenocytes assessed as [3H]thymidine incorporation after 24 hrs by beta counting; type: cell-based, Splenocyte; details: read-out: LC50
How it was run: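 BALB/c splenocytes, 6 × 10^5 cells/well, in DMEM + 10% FCS + 50 μg/mL gentamycin. Compounds were tested at five concentrations in triplicate. 3H-thymidine (1 μCi/well) was added, followed by 24 h at 37 °C, 5% CO2, then β-counting. Cytotoxicity was taken relative to untreated cultures and LC50 derived. Means ± SD of three experiments.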

[2] = Selectivity index, ratio of LC50 for mouse splenocytes to IC50 for chloroquine-resistant and mefloquine-sensitive Plasmodium falciparum W2
How it was run: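 SI = splenocyte LC50 (3H-thymidine assay) divided by W2 P. falciparum IC50 (3H-hypoxanthine assay), each from three independent experiments.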

Plasmodium berghei [3] = assay: Antimalarial activity against Plasmodium berghei NK65 infected in mouse assessed as reduction of parasitemia level at 50 mg/kg, ip qd for 4 days by optical microscopy analysis; type: functional, organism-based; design: dose 50 mg/kg
How it was run: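 Male SPF Swiss mice, 5 weeks old, infected with P. berghei NK65 (line kept by weekly ip blood passage of 10^6 infected RBC). Groups of five were dosed ip daily for 4 days from the first day of infection, in 200 μL saline plus 10% DMSO. Chloroquine 50 mg/kg and vehicle served as controls. Parasitemia was counted by microscopy on methanol-fixed, fast-panoptic-stained blood smears on days 4–8. Reduction was calculated versus vehicle. Two replicate experiments were run.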

Plasmodium berghei [4] = assay: Antimalarial activity against Plasmodium berghei NK65 infected in mouse assessed as reduction of host mortality at 50 to 100 mg/kg, ip qd for 4 days measured on day 7; type: functional, organism-based
How it was run: (§1)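 Male Swiss mice (5-week-old, SPF), groups of five, infected with P. berghei NK65 (line kept by weekly ip blood passage of 10^6 infected RBC). Dosing ip, 200 μL, daily for four consecutive days from the first day of infection, in saline + 10% DMSO. Comparators were chloroquine 50 mg/kg and 10% DMSO/saline mock. Survival was monitored to day 24.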

Plasmodium berghei [5] = assay: Antimalarial activity against Plasmodium berghei NK65 infected in mouse assessed as reduction of parasitemia level at 50 to 100 mg/kg, ip qd for 4 days by optical microscopy analysis; type: functional, organism-based; how it was run: as §1
Plasmodium berghei [6] = assay: Antimalarial activity against Plasmodium berghei NK65 infected in mouse assessed as reduction of parasitemia level at 50 to 100 mg/kg, ip qd for 4 days measured on day 8 postinfection by optical microscopy analysis; type: functional; design: scale not given: the % may be the effect or the level left; details: dose mg/kg 50-100; route intraperitoneal; how it was run: as §1
Plasmodium berghei [7] = assay: Antimalarial activity against Plasmodium berghei NK65 infected in mouse assessed as reduction of host mortality at 100 mg/kg, ip qd for 4 days measured on day 24 postinfection; type: functional; design: scale not given: the % may be the effect or the level left; details: route intraperitoneal; how it was run: as §1

Structure (SMILES) | IC50 (Plasmodium falciparum) | CC50 at 24 h [1] | Ratio LC50/IC50 [2] | Activity (Plasmodium berghei [3]) | Activity (Plasmodium berghei [4]) | Activity (Plasmodium berghei [5]) | Activity (Plasmodium berghei [6]) | Activity (Plasmodium berghei [7])
C[C@]12C(=O)C=CC=C1[C@@H](O)C[C@@H]1[C@@H]2CC[C@@]2(O)C(=O)O[C@@]3(C)[C@H]4C[C@]5(C)[C@@H](CO[C@@]16O[C@]23[C@H]5C6=O)C(=O)O4 [PHYSALIN G] | 6.7 µM | 37.5 µM | 5.6 |  |  |  |  | 
CCN(CC)CCCC(C)Nc1ccnc2cc(Cl)ccc12 (centres undefined) |  |  |  | Active |  |  |  | 
C[C@@]12C[C@H]3OC(=O)[C@@H]1CO[C@]14O[C@]5([C@H]2C1=O)[C@@](O)(CC[C@H]1[C@H]4C[C@H]2O[C@]24CC=CC(=O)[C@]14C)C(=O)O[C@@]35C [PHYSALIN F] | 2.2 µM | 13.3 µM | 5.94 |  | Active | inactive |  | 
OC(c1cc(C(F)(F)F)nc2c(C(F)(F)F)cccc12)C1CCCCN1 (centres undefined) [MEFLOQUINE] |  | 9.5 µM | 238 |  |  |  |  | 
C[C@]12C(=O)C=CCC1=CC[C@@H]1[C@@H]2CC[C@]2(O)C(=O)O[C@@]3(C)[C@H]4C[C@]5(C)[C@@H](CO[C@@]16O[C@@]32[C@H]5C6=O)C(=O)O4 [PHYSALIN B] | 2.8 µM | 33.9 µM | 12.3 |  |  |  |  | 
C[C@@]12C[C@H]3OC(=O)[C@@H]1CO[C@@]14O[C@]5([C@H]2C1=O)[C@@](O)(CC[C@H]1[C@H]4C[C@@H](O)[C@@]2(O)CC=CC(=O)[C@]12C)C(=O)O[C@@]35C [PHYSALIN D] | 55 µM | 570 µM | 10.4 |  |  |  | 65% | 25%
